Source: PubChem
Kir21 block: inhibitors of mouse Kir2.1 inward-rectifier potassium channel; P35561; HEK293-Kir2.1, FluxOR thallium flux fluorescence; hits give low values; B-score at 10 µM; actives 0.85% (n = 310,000); AID 1672;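 active = fluorescence ratio B-score at or below minus 3 SD of library scores, with starting-brightness B-score within 2 SD, cut at about -4.2 in these data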;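 also: channel flux triggered by added potassium and thallium sulfate stimulus; B-score of peak minus minimum fluorescence over baseline after thallium stimulus; more negative B-score means stronger Kir2.1 block with less thallium influx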
hERG rescue: shields human hERG channel from block by proarrhythmic agents | Q12809 | CHO-hERG, FluxOR thallium flux, dofetilide IC70 present | activation (rescue from dofetilide block), less the hit threshold, % at 10 µM | actives 0.51% (n = 310,000) | AID 1511;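 active = activation above the mean of controls blocked by dofetilide plus 5 SD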;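 also: thallium influx through hERG after potassium depolarization seen as dye fluorescence rise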
KCNK3 inh: human KCNK3 channel inhibition, primary screen; O14649; CHO-KCNK3 thallium flux, FluxOR fluorescence; hits give low values; B-score at 10 µM; actives 0.84% (n = 340,000); AID 602410;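 active = B-score under library mean minus 4 SD, starting fluorescence ratio at most library mean plus 5 SD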;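 also: more negative B-score means stronger inhibition of thallium flux through KCNK3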
KCNK9 block: blocks the human KCNK9 two-pore domain potassium channel | Q9NPC2 | HEK293 KCNK9, FluxOR thallium flux fluorescence; hits give low values | B-score at 10 µM | actives 1.2% (n = 310,000);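 active = ratio B-score over 3 SD below the library mean, with starting fluorescence within 5 SD of its mean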;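 also: negative B-score means less thallium flux so channel inhibition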
Target sequence (Q9NPC2 whole entry, looked up, the tested form may be a part): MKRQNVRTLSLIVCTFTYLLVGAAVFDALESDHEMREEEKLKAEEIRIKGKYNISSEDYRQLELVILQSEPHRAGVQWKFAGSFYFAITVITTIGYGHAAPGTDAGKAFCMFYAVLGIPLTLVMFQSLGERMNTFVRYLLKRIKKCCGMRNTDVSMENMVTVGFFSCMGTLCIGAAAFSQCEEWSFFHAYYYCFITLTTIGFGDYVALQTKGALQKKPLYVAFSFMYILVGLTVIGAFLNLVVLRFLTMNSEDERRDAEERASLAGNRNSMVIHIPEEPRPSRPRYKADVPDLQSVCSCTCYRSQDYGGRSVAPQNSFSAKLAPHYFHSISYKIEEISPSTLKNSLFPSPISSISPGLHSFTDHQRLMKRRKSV
KCNQ1 inh: inhibitors of human KCNQ1 potassium channel; B-score at 10 µM; CHO-K1 KCNQ1, FluxOR thallium flux fluorescence; hits give high values; actives 1.3% (n = 310,000); P51787;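 active = compounds whose thallium flux B-score, printed positive for inhibition, exceeds three library SD while starting fluorescence stays within three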;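 also: channel opened by potassium depolarization with thallium stimulus after 20 min compound exposure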
KCNQ1 pot: human KCNQ1 channel potentiation or activation; P51787; CHO-K1 KCNQ1, thallium flux FluxOR fluorescence; hits give high values; B-score at 10 µM; actives 0.35% (n = 310,000); AID 2648;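 active = fluorescence ratio B-score, a plate-corrected score, at least three library SD, with initial intensity B-score within 5 SD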
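System: CHO-K1 cells stably expressing KCNQ1 / Medium: assay buffer for compound exposure, DMSO matched across wells / Reagent: thallium- and potassium-containing depolarizing buffer / Compound: one concentration, matched DMSO / Incubation: 20 min compound pretreatment at room temperature / Measured by: kinetic FluxOR fluorescence, 10 s baseline plus 110 s post-stimulus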
KCNK9 block conf: confirmation of human KCNK9 potassium channel inhibitors; AID 492992; shares compounds with KCNK9 block; HEK293 KCNK9 cells, FluxOR thallium flux fluorescence; inhibition, % at 10 µM; actives 43% (n = 4,900);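 active = thallium signal inhibited by more than 5 SD of the compound-free buffer control wells, on both duplicate plates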
Kir21 sel: mouse Kir2.1 off-target activity of KCNK9 modulators; actives 4% (n = 4,900); inhibition, % at 10 µM; shares compounds with KCNK9 block; Kir2.1 cells, FluxOR thallium flux fluorescence;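 active = thallium signal drop more than 5 SD beyond the mean of the no-compound control wells, seen in both duplicate plates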;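 also: signal is fluorescence rise after thallium addition divided by baseline fluorescence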
HEK293 Tl ctr: second counter-screen for KCNK9 modulators: effect in non-induced cells; shares compounds with KCNK9 block; non-induced KCNK9-HEK293, FluxOR thallium flux; inhibition, % at 10 µM; actives 40% (n = 4,900); AID 492997;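 active = thallium signal drop beyond 5 SD of the untreated control mean, on both duplicate plates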
A number is an active result; i = inactive; nt = not tested or not shown. This is a sample that favours compounds with a hit; in the whole collection about 3.7% have one here.

SMILES	Kir21 block	hERG rescue	KCNK3 inh	KCNK9 block	KCNQ1 inh	KCNQ1 pot	KCNK9 block conf	Kir21 sel	HEK293 Tl ctr
COc1cc(/C=C2\SC(=S)N(Nc3ccccc3)C2=O)ccc1O	i	i	i	i	i	i	nt	nt	nt
Cc1ccc([N+](=O)[O-])c(OCCCN2CCCCCC2)c1	i	i	i	i	i	i	nt	nt	nt
Cc1ccc(Cn2c(SCC(=O)N/N=C/c3ccc(C)o3)nc3ccccc32)cc1	i	i	i	-21	i	i	55%	i	41%
CSc1ccccc1NC(=O)N1CCCC(C(=O)c2ccc3c(c2)OCO3)C1 (stereo not drawn)	i	i	i	i	i	i	i	i	i
CNC(=S)N/N=C/c1c(C)c(C(=O)c2ccc(F)cc2)n2ccccc12	i	i	i	i	i	i	nt	nt	nt
CC(C(=O)N1CCc2ccccc21)N1CCN(Cc2ccccc2)CC1 (stereo not drawn)	i	i	i	i	i	i	nt	nt	nt
C/C(=N\N)c1c(-c2ccccc2)c2cc(C)ccc2[nH]c1=O	i	i	i	i	i	i	nt	nt	nt
Cc1c(C(=O)N2CCN(c3ccccn3)CC2)oc2c(F)cccc12	i	i	i	i	i	i	nt	nt	nt
CN(CCc1ccccc1)C(=O)c1cc(COc2ccc(F)cc2Cl)on1	i	i	i	i	i	i	i	i	i
O=C(COC(=O)c1ccc(O)cc1)Nc1cccc(S(=O)(=O)N2CCCCC2)c1	i	i	i	i	i	i	nt	nt	nt
CCOC(=O)C1CCN(Cc2cn(C)nc2-c2ccc(Oc3ccccc3)cc2)CC1	i	i	i	i	i	i	i	i	i
Cc1ccc([N+](=O)[O-])c(OCCN2CCC(Cc3ccccc3)CC2)c1	i	i	i	i	i	i	i	i	i
CCOC(=O)CN1C(=O)C(Sc2n[nH]c(-c3ccc(O)cc3)n2)CCc2ccccc21 (stereo not drawn)	i	i	i	-9.4	i	i	36%	i	i
O=C(COc1ccc(Br)cc1)NNC(=O)Cc1ccc(S(=O)(=O)N2CCOCC2)s1	nt	nt	i	nt	nt	nt	nt	nt	nt
CC(C)(C)n1cc(S(=O)(=O)c2ccccc2)[nH]c1=O	i	i	i	i	i	i	nt	nt	nt
CCCCCCCCC(=O)N/N=C(\C)c1ccc(O)cc1O	i	i	i	-10.1	i	i	57.0%	i	42.0%
COc1cccc(NC(=O)Cn2nnc(C(=O)NCCc3ccccc3)c2N)c1	i	i	i	i	i	i	nt	nt	nt
COc1ccc(-n2c(=S)[nH]c3ccccc32)cc1	i	i	i	i	i	i	nt	nt	nt
Cc1ccc(S(=O)(=O)Nc2ccc(O)c3ncccc23)cc1	i	i	i	i	i	i	nt	nt	nt
CC(=O)Oc1cc(C)cc2oc(=O)cc(-c3ccccc3)c12	i	i	i	i	i	i	nt	nt	nt
CCOC(=O)c1cccc(N/C=C/C(=O)c2ccc(OC)c(OC)c2)c1	i	i	i	-16	i	i	76%	i	38%
Clc1ccc(CN(Cc2ccccc2)C(c2cccs2)c2nnnn2C2CCCC2)cc1 (stereo not drawn)	i	i	i	i	i	i	nt	nt	nt
Cc1cc(C)cc(CC2CC(=O)N(c3cc(C)on3)C2=O)c1 (stereo not drawn)	i	i	i	i	i	i	nt	nt	nt
CCOC(=O)c1ccc(NC(=O)Nc2ccc(F)cc2)cc1	i	i	i	i	i	i	nt	nt	nt
Cc1c(/C=N/n2cnnc2)c2ccccc2n1CCOc1ccc(Cl)cc1	i	i	i	-8.2	i	i	i	i	i
SMILES	Kir21 block	hERG rescue	KCNK3 inh	KCNK9 block	KCNQ1 inh	KCNQ1 pot	KCNK9 block conf	Kir21 sel	HEK293 Tl ctr
N#CCC(=O)N/N=C/c1ccc(N2N=C(c3ccccc3)CC2c2ccccc2)cc1 (stereo not drawn)	i	i	i	i	i	i	nt	nt	nt
Cc1c(C(=O)NC(=S)NCc2cccnc2)cccc1[N+](=O)[O-]	i	i	i	i	i	i	nt	nt	nt
CCOC(=O)CC(NC(=O)c1cccc2c1C(=O)N(Cc1cccnc1)C2)c1ccc(OC(C)C)cc1 (stereo not drawn)	i	i	i	i	i	i	i	i	i
Cn1cc(CN2CCCC(C(=O)c3cc(F)ccc3F)C2)c2ccccc21 (stereo not drawn)	i	i	i	i	i	i	i	i	i
CCN(CC(=O)NCc1cccs1)C(=O)c1cc(Br)ccc1O	nt	nt	i	nt	nt	nt	nt	nt	nt
O=C(O)C(Cc1c[nH]c2ccccc12)N1C(=O)c2ccccc2C1=O (stereo not drawn)	i	i	i	i	i	i	nt	nt	nt
O=C(CSc1ccc2nnc(-c3ccccn3)n2n1)Nc1ccccc1F	i	i	i	i	i	i	nt	nt	nt
Cc1ccccc1CNCCCSc1ncccn1	i	i	i	i	i	i	nt	nt	nt
COc1ccc(N2CCN(C(=O)CNC(=O)Cn3cnc4sc(C)c(C)c4c3=O)CC2)cc1	i	i	i	i	i	i	nt	nt	nt
Cc1ccc(C(=O)Nc2nnc(NC(=S)Nc3ccccc3)s2)cc1	i	i	i	i	i	i	i	i	i
Cc1cccc(C)c1NC(=O)CN1CCN(C(=O)CNC(=O)c2ccc(N3CCCC3=O)cc2)CC1	nt	nt	i	nt	nt	nt	nt	nt	nt
Cc1nc(NC(=O)c2ccccc2)sc1C1(C)CC(c2c(Cl)cccc2Cl)=NO1 (stereo not drawn)	i	i	i	-9.8	i	i	55%	i	36%
Cc1ccc(-c2csc(NC(=O)c3cccc(C)c3)c2C(=O)O)cc1	i	i	i	i	i	i	i	i	i
COc1ccc(OC)c(/C=C/C(=O)c2ccc3c(c2)OCCO3)c1	i	i	i	i	i	i	nt	nt	nt
Cc1ccc(-n2ncc3c2CCCC3NC(=O)CSc2ccccn2)cc1C (stereo not drawn)	i	i	i	i	i	i	i	i	i
CCN(Cc1ccc2c(c1)OCCO2)C(=O)CN1C(=O)NC2(CCCCC2)C1=O	nt	nt	i	nt	nt	nt	nt	nt	nt
COc1ccc(C(=O)NC2CCN(CC(=O)NCc3ccccc3)CC2)cc1	i	i	i	i	i	i	nt	nt	nt
Cc1cc(C)c2nc(NNC(=O)c3ccc(S(=O)(=O)N4CCCC(C)C4)cc3)sc2c1 (stereo not drawn)	i	i	i	i	i	i	i	i	i
CC/C(=N\NC(=S)Nc1ccc(OC)cc1)c1ccc(OC(F)F)cc1	i	i	i	i	i	i	i	i	i
O=C1C(=O)c2c(C(=O)c3ccccc3)coc2-c2ccccc21	i	i	i	-15	7	i	60%	i	38%
